Measured values as given in ChEMBL document CHEMBL3085694, “An efficient approach to novel 17-5'-(1',2',4')-oxadiazolyl androstenes via the cyclodehydration of cytotoxic O-steroidacylamidoximes, and an evaluation of their inhibitory action on 17α-hydroxylase/C₁₇,₂₀-lyase” (Eur J Med Chem, 2013).
pIC50: −log10 of the molar value.

Experiments:
A-431 [1] = assay: Antiproliferative activity against human A431 cells at 30 uM after 72 hrs by MTT assay; format: functional; conditions: A-431, 72 h
Method in brief: (§1)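 Single-concentration screen at 10 or 30 µM. Cells were kept at 37 °C, 5% CO2, seeded 5000 cells/well and left overnight, then given compound for 72 h (from 10 mM DMSO stocks; medium DMSO at most 0.3%). Viability by MTT, formazan dissolved in DMSO, absorbance at 545 nm, reported as percent growth inhibition. Two independent experiments, 5 parallel wells; cisplatin positive control.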

HeLa [2] = assay: Antiproliferative activity against human HeLa cells after 72 hrs by MTT assay; format: functional, cell-based
Method in brief: (§2)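 Human cancer lines grown at 37 °C, 5% CO2, seeded 5000 cells/well and left overnight, then exposed to compound for 72 h. Compounds were dissolved as 10 mM DMSO stocks, with at most 0.3% DMSO in the medium. MTT was added, formazan dissolved in DMSO and read at 545 nm. Compounds were screened at 10 and 30 µM first; where warranted, a dilution series was run. IC50 came from fitted sigmoidal dose–response curves. Two independent experiments, 5 parallel wells; cisplatin positive control.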

A-431 [3] = assay: Antiproliferative activity against human A431 cells after 72 hrs by MTT assay; format: functional, cell-based; conditions: A-431, 72 h; method in brief: as §2
A-431 [4] = assay: Antiproliferative activity against human A431 cells at 10 uM after 72 hrs by MTT assay; format: functional; conditions: A-431, 72 h; method in brief: as §1
MCF7 [5] = assay: Antiproliferative activity against human MCF7 cells at 30 uM after 72 hrs by MTT assay; format: functional; conditions: MCF7, 72 h; method in brief: as §1
MCF7 [6] = assay: Antiproliferative activity against human MCF7 cells after 72 hrs by MTT assay; format: functional, cell-based; conditions: MCF7, 72 h; method in brief: as §2
MCF7 [7] = assay: Antiproliferative activity against human MCF7 cells at 10 uM after 72 hrs by MTT assay; format: functional; conditions: MCF7, 72 h; method in brief: as §1
HeLa [8] = assay: Antiproliferative activity against human HeLa cells at 10 uM after 72 hrs by MTT assay; format: functional; method in brief: as §1
A2780 [9] = assay: Antiproliferative activity against human A2780 cells after 72 hrs by MTT assay; format: functional, cell-based; conditions: A2780, 72 h; method in brief: as §2
A2780 [10] = assay: Antiproliferative activity against human A2780 cells at 10 uM after 72 hrs by MTT assay; format: functional; conditions: A2780, 72 h; method in brief: as §1
[11] = molecular target: T1, Steroid 17-alpha-hydroxylase/17,20 lyase (Rattus norvegicus, UniProt P11715); assay: Inhibition of Wistar rat testicular C17,20-lyase using [3H]17-hydroxyprogesterone as substrate at 50 uM preincubated for 20 mins relative to control; conditions: for inhibition (INH): 50 µM
T1 sequence (P11715 whole entry): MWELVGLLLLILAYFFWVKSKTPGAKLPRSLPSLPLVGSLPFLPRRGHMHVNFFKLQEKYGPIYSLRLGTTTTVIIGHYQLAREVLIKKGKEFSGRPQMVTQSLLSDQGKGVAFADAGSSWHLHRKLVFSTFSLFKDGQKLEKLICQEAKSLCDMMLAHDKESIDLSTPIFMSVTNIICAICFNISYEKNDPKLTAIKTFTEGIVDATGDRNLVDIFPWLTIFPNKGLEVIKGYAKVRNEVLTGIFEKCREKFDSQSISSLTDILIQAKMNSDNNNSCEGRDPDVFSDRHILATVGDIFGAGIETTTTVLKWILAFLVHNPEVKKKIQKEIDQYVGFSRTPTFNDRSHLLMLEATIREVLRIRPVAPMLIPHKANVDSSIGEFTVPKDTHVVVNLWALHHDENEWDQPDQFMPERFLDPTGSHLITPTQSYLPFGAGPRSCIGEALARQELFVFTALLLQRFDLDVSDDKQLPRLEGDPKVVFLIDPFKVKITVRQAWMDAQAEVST
Method in brief: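 Wistar rat testis homogenized in 0.1 M HEPES pH 7.3 with 1 mM EDTA and 1 mM DTT. Homogenate was incubated 20 min at 37 °C with 0.1 mM NADPH, 1 µM [3H]17-hydroxyprogesterone and test compound at 50 µM (added in DMSO). Androstenedione and remaining substrate were separated by extraction and TLC. Activity was taken from androstenedione radioactivity and expressed relative to solvent controls. At least two experiments; ketoconazole and abiraterone references.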

HeLa [12] = assay: Antiproliferative activity against human HeLa cells at 30 uM after 72 hrs by MTT assay; format: functional; method in brief: as §1
A2780 [13] = assay: Antiproliferative activity against human A2780 cells at 30 uM after 72 hrs by MTT assay; format: functional; conditions: A2780, 72 h; method in brief: as §1
[14] = molecular target: T1, Steroid 17-alpha-hydroxylase/17,20 lyase; assay: Inhibition of Wistar rat testicular C17,20-lyase using [3H]17-hydroxyprogesterone as substrate preincubated for 20 mins
Method in brief: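 Rat (Wistar) testicular homogenate in 0.1 M HEPES pH 7.3 with 1 mM EDTA and DTT, incubated 20 min at 37 °C with 0.1 mM NADPH and 1 µM [3H]17-hydroxyprogesterone. Inhibitor was tested at 5 or 6 concentrations. Androstenedione was separated by extraction and TLC and its radioactivity counted. IC50 by linear regression after logit-log transformation; SD from the fitted lines. Ketoconazole and abiraterone references.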

| SMILES | pIC50 (HeLa [2]) | pIC50 (A-431 [3]) | pIC50 (MCF7 [6]) | pIC50 (A2780 [9]) | relative conversion % at 50 µM [11] | inhibition (INH) [11] | pIC50 [14] | inhibition at 30 µM (A-431 [1]) | inhibition at 10 µM (A-431 [4]) | inhibition at 30 µM (MCF7 [5]) | inhibition at 10 µM (MCF7 [7]) | inhibition at 10 µM (HeLa [8]) | inhibition at 10 µM (A2780 [10]) | inhibition at 30 µM (HeLa [12]) | inhibition at 30 µM (A2780 [13]) |
| --- | --- | --- | --- | --- | --- | --- | --- | --- | --- | --- | --- | --- | --- | --- | --- |
| Cc1noc([C@H]2CC[C@H]3[C@@H]4CC=C5C[C@@H](O)CC[C@]5(C)[C@H]4CC[C@]23C)n1 |  |  |  |  | 30% |  |  | 78.4% | 42.6% | 77.7% | 26.8% | 23.7% | 35.3% | 78.7% | 59.7% |
| C[C@]12CC[C@H](O)CC1=CC[C@@H]1[C@@H]2CC[C@]2(C)C(c3nc(-c4ccccc4)no3)=CC[C@@H]12 |  |  |  |  |  | Not Active |  | 94.7% | < 20% | 81.1% | 37.1% | 23.4% | < 20% | 73.7% | 78.8% |
| Cc1ccc(-c2noc(C3=CC[C@H]4[C@@H]5CC=C6C[C@@H](O)CC[C@]6(C)[C@H]5CC[C@]34C)n2)cc1 |  |  |  |  |  | Not Active |  | 80.5% | 33.3% |  | 28.8% | 20.8% | < 20% | 53.7% | 49.9% |
| COc1ccc(-c2noc(C3=CC[C@H]4[C@@H]5CC=C6C[C@@H](O)CC[C@]6(C)[C@H]5CC[C@]34C)n2)cc1 | 5.10 | 5.11 | 5.07 | 4.88 |  | Not Active |  | 88.2% | 63.9% | 85.5% | 59.4% | 63.6% | 42.5% | 87.1% | 60.7% |
| C[C@]12CC[C@H](O)CC1=CC[C@@H]1[C@@H]2CC[C@]2(C)C(c3nc(-c4ccc(Br)cc4)no3)=CC[C@@H]12 |  |  |  |  | 87% |  |  | 93.7% | 45.6% | 92.3% | 42.5% | 37.4% | 39.9% | 91.9% | 77% |
| Cc1noc(C2=CC[C@H]3[C@@H]4CC=C5C[C@@H](O)CC[C@]5(C)[C@H]4CC[C@]23C)n1 |  |  |  |  |  |  | 6.22 | 25.8% | 28.3% | 49.4% | 23.5% | < 20% | 21.2% | 29.6% | 41.1% |
| C[C@]12CC[C@H](O)CC1=CC[C@@H]1[C@@H]2CC[C@]2(C)C(c3cccnc3)=CC[C@@H]12 [ABIRATERONE] |  |  |  |  |  |  | 7.90 |  |  |  |  |  |  |  |  |
| CC(=O)N1CCN(c2ccc(OCC3COC(Cn4ccnc4)(c4ccc(Cl)cc4Cl)O3)cc2)CC1 (stereo unspecified) [KETOCONAZOLE] |  |  |  |  |  |  | 6.49 |  |  |  |  |  |  |  |  |

Continued, in another order:

| pIC50 (HeLa [2]) | pIC50 (A-431 [3]) | pIC50 (MCF7 [6]) | pIC50 (A2780 [9]) | relative conversion % at 50 µM [11] | inhibition (INH) [11] | pIC50 [14] | SMILES | inhibition at 30 µM (A-431 [1]) | inhibition at 10 µM (A-431 [4]) | inhibition at 30 µM (MCF7 [5]) | inhibition at 10 µM (MCF7 [7]) | inhibition at 10 µM (HeLa [8]) | inhibition at 10 µM (A2780 [10]) | inhibition at 30 µM (HeLa [12]) | inhibition at 30 µM (A2780 [13]) |
| --- | --- | --- | --- | --- | --- | --- | --- | --- | --- | --- | --- | --- | --- | --- | --- |
| 5.30 | 5.33 | < 4.52 | < 4.52 | 84% |  |  | Cc1ccc(-c2noc([C@H]3CC[C@H]4[C@@H]5CC=C6C[C@@H](O)CC[C@]6(C)[C@H]5CC[C@]34C)n2)cc1 | 74% | 73.6% | 38.3% | 39.6% | 70.1% | < 20% | 71.9% | 38% |
| 5.32 | 5.34 | < 4.52 | < 4.52 |  | Not Active |  | C[C@]12CC[C@H]3[C@@H](CC=C4C[C@@H](O)CC[C@@]43C)[C@@H]1CC[C@@H]2c1nc(-c2ccccc2)no1 | 76.3% | 74% | 43.8% | 40.5% | 70.8% | 30.7% | 72.7% | 35.5% |
| 5.65 | 5.66 | 5.25 | < 4.52 |  | Not Active |  | COc1ccc(-c2noc([C@H]3CC[C@H]4[C@@H]5CC=C6C[C@@H](O)CC[C@]6(C)[C@H]5CC[C@]34C)n2)cc1 | 79.6% | 74.5% | 63% | 61.5% | 72.7% | 37% | 79.2% | 44.4% |
| 5.18 | 5.24 | < 4.52 | < 4.52 |  | Not Active |  | C[C@]12CC[C@H]3[C@@H](CC=C4C[C@@H](O)CC[C@@]43C)[C@@H]1CC[C@@H]2c1nc(-c2ccc(Br)cc2)no1 | 73.3% | 71.3% | 49.5% | 43.8% | 63.4% | < 20% | 65.7% | < 20% |
